Data set [1] in a line: Binding affinity to […] (unknown origin) assessed as increase in melting temperature at 1 uM by fluorescence method. In a few lines:
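Labeled F-myc22-T DNA (5'-FAM/3'-TAMRA) melted with 1 μM ligand in K-1 buffer (10 mM LiAsO2Me2, 1 mM KCl, 99 mM LiCl, pH 7.3). Ramp 0.5 °C/min from 25 to 95 °C. Tm taken from first-derivative maxima and ΔTm calculated versus ligand-free control.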

Data set [2] deals with NCI-H1299. Put plainly: Effect on OVA expression in human H1299 cells at 10 uM incubated for 40 hrs by western blot analysis. Format: functional. Set-up: unit not given here. An outline of the steps:
(§1)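 OVA or 235GAr-OVA constructs transiently transfected into H1299 cells, followed by 40 h exposure to 10 μM compound or DMSO. Whole-cell lysates immunoblotted with rabbit anti-OVA; signal normalized to GAPDH. Experiments repeated at least three times.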

Data set [3] relates to human gammaherpesvirus 4. Put plainly: Binding affinity to EBNA1 G4-quadruplex in human H1299 cells assessed as EB virus EBNA1 expression at 10 uM incubated for 40 hrs by western blot analysis. Format: cell-based. In a few lines:
(§2)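 H1299 cells in RPMI-1640 with 10% FBS at 37 °C, 5% CO2, transiently transfected with EBNA1 or EBNA1ΔGAr constructs, then treated with 10 μM compound (DMSO vehicle) for 40 h. Lysates taken 48 h post-transfection and western blotted with anti-EBNA1 (OT1X). Levels normalized to GAPDH; at least three repeats.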

Data set [4] has as its system human gammaherpesvirus 4. The data set can be described thus: Binding affinity to EBNA1 G4-quadruplex in human H1299 cells assessed as EB virus EBNA1 deleted GAr expression at 10 uM incubated for 40 hrs by western blot analysis. Format: cell-based. In a few lines: as §2
Data set [5] relates to NCI-H1299. The data set can be described thus: Cytotoxicity against OVA-over expressing human H1299 cells at 10 uM incubated for 40 hrs. Format: cell-based. The note with it: nci-h1299, 40 h.
For a further data set, the species on record is Homo sapiens. The data set can be described thus: Binding affinity to […] assessed as increase in melting temperature at 1 uM by fluorescence method. An outline of the steps: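 F-25TAG-T telomeric DNA (5'-FAM/3'-TAMRA) melted with 1 μM ligand in K-100 buffer (10 mM LiAsO2Me2, 100 mM KCl, pH 7.3). Heating 25–95 °C at 0.5 °C/min. ΔTm derived from first-derivative Tm maxima relative to the no-ligand run.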

Data set [6] has as its system human gammaherpesvirus 4. The data set can be described thus: Binding affinity to EB virus F-g4-EBNA1 mRNA assessed as increase in melting temperature at 1 uM by fluorescence method.
The nature of data set [7]: Displacement of TO from EB virus g4-EBNA1 mRNA measured after 5 mins by FID assay. Details: species or system human gammaherpesvirus 4. In a few lines: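 g4-EBNA1 RNA annealed 95 °C 5 min in K100 buffer (10 mM KAsO2Me2, 100 mM KCl, 1 mM EDTA, 1% DMSO), then mixed with TO; final 0.25 μM RNA and 0.5 μM TO, ligand 0–2.5 μM. Fluorescence read after 5 min shaking (485/520 nm), in duplicate. Displacement = 100×(1−F/F0); DC50 interpolated from the curve.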

The test system of data set [8] is NCI-H1299. Put plainly: Effect on 235Gar-OVA expression in human H1299 cells at 10 uM incubated for 40 hrs by western blot analysis. Format: functional. Set-up: unit not given here. An outline of the steps:
as §1

The subject of data set [9] is NCI-H1299. Put plainly: Cytotoxicity against 235Gar-OVA-over expressing human H1299 cells at 10 uM incubated for 40 hrs. Format: cell-based. The note with it: nci-h1299, 40 h.
Data set [10] relates to NCI-H1299. Put plainly: Immunostimulatory activity in human H1299 cells transfected with murine MHC class I Kb and OVA cocultured with mouse CD8+ T-cells assessed as increase in IL-2 level at 5 or 10 uM incubated for 3 days by ELISA. Format: functional, cell-based. In a few lines: (§3)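 H1299 cells co-transfected with mouse Kb and OVA or GAr-OVA, treated with 5 or 10 μM compound or DMSO. After 40 h, 10^5 cells co-cultured with 4×10^5 naive OT-I CD8+ T cells from female mouse lymph nodes, 37 °C, for 3 days. IL-2 in supernatant measured by ELISA.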

For data set [11], the system named is NCI-H1299. The data set can be described thus: Effect on 235Gar-OVA expression in human H1299 cells incubated for 40 hrs by western blot analysis. Format: functional, cell-based. An outline of the steps:
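235GAr-OVA-transfected H1299 cells treated 40 h with compound at 0, 7.5, 10 or 15 μM. Anti-OVA western blot with band intensities normalized to GAPDH.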

The nature of data set [12]: Growth inhibition of human MUTU-I cells incubated for 48 hrs by MTT assay. An outline of the steps: (§4)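 Mutu-1 EBV-positive Burkitt lymphoma cells, about 30,000 per well, treated with compound (0.5–100 μM) or DMSO for 24 or 48 h. MTT (5 mg/mL) added for 4 h, formazan dissolved in isopropanol/0.1 N HCl/10% Triton X-100, absorbance at 540 nm; viability expressed versus DMSO.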

A short description of data set [13]: Inhibition of recombinant NCL (unknown origin)/EB virusG4-EBNA1 mRNA interaction at 10 uM by RNA pull-down assay. An outline of the steps: (§5)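 Biotin-TEG RNA (g4-EBNA1 or non-G4 GM) folded in 10 mM Tris pH 7.5, 100 mM KCl, 0.1 mM EDTA (95 °C 5 min, cooled 2 °C/min), then bound to blocked streptavidin beads. 200 ng recombinant NCL added for 90 min at room temperature with 10 μM compound or DMSO. Beads washed up to 800 mM KCl; eluates western-blotted for NCL.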

Data set [14] has as its system NCI-H1299. Put plainly: Immunostimulatory activity in human H1299 cells transfected with murine MHC class I Kb and 235GAr-OVA cocultured with mouse CD8+ T-cells assessed as increase in IL-2 level at 5 or 10 uM incubated for 3 days by ELISA. Format: functional. In a few lines:
as §3

A short description of data set [15]: Inhibition of recombinant NCL (unknown origin)/GM mRNA (unknown origin) interaction at 10 uM by RNA pull-down assay. In a few lines:
as §5

Data set [16] is described as follows: Inhibition of human NCL/EB virus G4-EBNA1 mRNA interaction in human MUTU-I cells assessed as reduction in PLA signals per cell at 5 uM incubated for […] by proximity ligation assay (reference value: 1.68 +/- 0.44). Format: cell-based. An outline of the steps: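 Mutu-1 cells carrying endogenous EBNA1 treated 36 h with 5 μM compound or DMSO. Processed by EBNA1 mRNA in situ hybridization combined with an anti-nucleolin PLA; nuclear PLA dots per cell counted across two biological replicates, ≥200 cells per sample.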

Data set [17] is described as follows: Growth inhibition of human MUTU-I cells incubated for 24 hrs by MTT assay. An outline of the steps: as §4
Data set [18] is described as follows: Inhibition of native NCL/EB virus G4-EBNA1 mRNA interaction in human H1299 cells assessed as reduction in PLA signals per cell at 5 uM incubated for overnight by proximity ligation assay (reference value: 1.83 +/- 0.54). Format: cell-based.
Data set [19] concerns NCI-H1299. The data set can be described thus: Immunostimulatory activity in human H1299 cells transfected with murine MHC class I Kb and 235GAr-OVA cocultured with mouse CD8+ T-cells assessed as increase in IL-2 level at 10 uM incubated for 3 days by ELISA. Format: functional. An outline of the steps:
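Kb/235GAr-OVA co-transfected H1299 cells, exposed to compound for 40 h, then 10^5 cells incubated 3 days at 37 °C with 4×10^5 OT-I CD8+ T cells. Supernatant IL-2 quantified by ELISA.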

pIC50: −log10 of the molar value. Calls of active or inactive are those of the source. The rule behind the calls is not given here.

As to `O=C(N/N=C/c1ccc2c(ccc[n+]2Cc2ccccc2)c1)c1cccc(C(=O)N/N=C/c2ccc3c(ccc[n+]3Cc3ccccc3)c2)n1.[Br-].[Br-]`, the ΔTm (in data set [1]; in the data set listed under Homo sapiens) was 15 to 30 °C each time. The Activity in the data set on NCI-H1299 [2] is 70; with NCI-H1299 [5] it was “Toxic”; in the data set on NCI-H1299 [8] it was 58; in the data set on NCI-H1299 [9], “Toxic”. Further, the result with human gammaherpesvirus 4 [3], with human gammaherpesvirus 4 [4] and in the data set with human gammaherpesvirus 4 [6] was Active. The pIC50 in [7] was 6.14.
`C[n+]1ccc(/C=N/NC(=O)c2ccc3ccc4ccc(C(=O)N/N=C/c5cc[n+](C)c6ccccc56)nc4c3n2)c2ccccc21.[I-].[I-]`: the shift in melting temperature (ΔTm) in data set [1] fell in the range of 15 to 30 °C; in the data set listed under Homo sapiens, 15 to 30 °C; with human gammaherpesvirus 4 [6], 20 to 30 °C. Further, the Activity in the data set with NCI-H1299 [2] was 96; in the data set with NCI-H1299 [11], “Dose-dependent effect”; in data set [16], 0.59; in the data set on NCI-H1299 [8], 189; in [18], 0.4. Besides, the result in the data set with NCI-H1299 [10] and in the data set on human gammaherpesvirus 4 [4] was inactive. Moreover, in the data set with human gammaherpesvirus 4 [3], the result was Active. The concentration for 50% growth inhibition (GI50) at 48 h in data set [12] was 20 µM. Further, the fold change (FC) is 10 in [13] and over 2 in the data set on NCI-H1299 [14]. In addition, the inhibition entry in [15] is “inactive”. The same compound had a negative logarithm of the IC50 (pIC50) in data set [7] of 6.52. For the same compound, the 50% growth inhibitory concentration (GI50) at 24 h in data set [17] was in the range of 50 to 100 µM.
With `C[n+]1ccc(/C=N/NC(=O)c2cccc(C(=O)N/N=C/c3cc[n+](C)c4ccccc34)n2)c2ccccc21.[I-].[I-]`, the ΔTm (in data set [1]; in the data set filed under Homo sapiens) was 15 to 30 °C each time. The figures for the “fold change (FC)” value (in the data set on NCI-H1299 [19]; in data set [13]) were over 2 and 10, respectively. Also, the Activity is 101 with NCI-H1299 [2], “Dose-dependent effect” in the data set on NCI-H1299 [11], 162 with NCI-H1299 [8] and 0.27 in data set [18]. For the same compound, the outcome in the data set on NCI-H1299 [10] and in the data set with human gammaherpesvirus 4 [4] was inactive. Besides, the result in the data set on human gammaherpesvirus 4 [3] and in the data set with human gammaherpesvirus 4 [6] was Active. Moreover, the GI50 at 48 h in data set [12] was at least 100 µM. Also, the inhibition result in [15] is “inactive”. The negative logarithm of the IC50 (pIC50) in data set [7] was 6.59. In data set [17], this compound gave a GI50 at 24 h of over 100 µM.

The record behind these values is ChEMBL document CHEMBL4364242, “Novel cationic bis(acylhydrazones) as modulators of Epstein-Barr virus immune evasion acting through disruption of interaction between nucleolin and G-quadruplexes of EBNA1 mRNA” (Eur J Med Chem, 2019).
